From ChEMBL document CHEMBL1145528, “Design and study of some novel ibuprofen derivatives with potential nootropic and neuroprotective properties” (Bioorg Med Chem, 2007)
Activity calls are given as the source filed them. The rule behind the calls is not given here.

Tests used:
Rattus norvegicus [1] = assay: LDL level in Fischer 344 rat plasma at 0.3 mmol/kg, ip after 24 hrs; format: functional
Outline: (§1)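 Compounds given ip at 0.3 mmol/kg 30 min later. Plasma total cholesterol, LDL-cholesterol and triglycerides measured in mg/dl and expressed as percent reduction against the hyperlipidemic control group. SD, Student's t-test.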

Mus musculus [2] = assay: Increase of oedema in BALB/c mouse with FCA-induced inflammation at 0.30 mmol/kg, ip; format: functional
Outline: (§2)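 FCA (0.05 mL/paw) injected intradermally into right hind paw of mice, left paw as control. Compounds suspended in water with a few drops of Tween 80, given ip 15 min before FCA. After 3 h both hind paws excised and weighed. Oedema is paw weight increase, compared with control animals given only the vehicle. Means SEM, Student's t-test.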

Rattus norvegicus [3] = assay: Decrease in LDL level in Fischer 344 rat plasma at 0.3 mmol/kg, ip after 24 hrs relative to control; format: functional; design: scale not given: the % may be the effect or the level left; outline: as §1
Rattus norvegicus [4] = assay: Triglyceride level in Fischer 344 rat plasma at 0.3 mmol/kg, ip after 24 hrs; format: functional; outline: as §1
Mus musculus [5] = assay: Anti-inflammatory activity against of FCA-induced odema in BALB/c mouse assessed as oedema inhibition at 0.30 mmol/kg, ip; format: functional; outline: as §2
Rattus norvegicus [6] = assay: Gastrointestinal toxicity in Fischer 344 rat assessed as gastrointestinal ulceration at 1.6 mmol/kg, sc after 4 days; format: functional
Outline: (§3)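 Rats dosed subcutaneously at 1.6 mmol/kg once daily for 4 days. Perforating gastrointestinal ulcers, melena defecation, body weight change and mortality recorded 24 h after the last injection.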

[7] = biological target: T1, Acetylcholinesterase (Rattus norvegicus) (UniProt P37136); assay: Inhibition of Fischer 344 rat brain acetylcholine esterase at 0.6 mM
T1 sequence (whole entry): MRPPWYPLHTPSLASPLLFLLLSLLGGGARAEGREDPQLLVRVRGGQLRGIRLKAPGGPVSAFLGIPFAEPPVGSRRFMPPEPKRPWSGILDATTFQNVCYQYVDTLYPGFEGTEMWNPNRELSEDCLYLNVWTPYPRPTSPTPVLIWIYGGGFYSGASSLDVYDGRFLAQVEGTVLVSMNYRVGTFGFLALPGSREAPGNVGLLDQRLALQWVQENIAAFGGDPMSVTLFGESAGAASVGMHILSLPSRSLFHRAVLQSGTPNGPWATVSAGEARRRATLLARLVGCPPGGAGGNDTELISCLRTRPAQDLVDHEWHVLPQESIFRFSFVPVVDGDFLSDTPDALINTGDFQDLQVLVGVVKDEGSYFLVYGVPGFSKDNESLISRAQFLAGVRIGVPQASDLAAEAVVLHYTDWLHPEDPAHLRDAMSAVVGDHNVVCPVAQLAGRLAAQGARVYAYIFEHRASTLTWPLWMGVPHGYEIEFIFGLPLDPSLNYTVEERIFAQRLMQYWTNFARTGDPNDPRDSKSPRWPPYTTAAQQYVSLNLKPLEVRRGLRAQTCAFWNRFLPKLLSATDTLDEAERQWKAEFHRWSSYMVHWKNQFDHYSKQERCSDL
Outline: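 Brains from untreated rats homogenised (20 mg/mL) in 0.1 M phosphate buffer, pH 8, as the enzyme source. Acetylthiocholine is the substrate. Activity is read colorimetrically as thiocholine reacting with dithio-bisnitrobenzoic acid and followed as a time course. Percent inhibition is taken at the end of the incubation period.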

Rattus norvegicus [8] = assay: Mortality rate in Fischer 344 rat at 1.6 mmol/kg, sc after 4 days; format: functional
Outline: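 Rats receive the compound subcutaneously at 1.6 mmol/kg once daily for 4 days. Mortality, perforating gastrointestinal ulcers, melena defecation and body weight change are recorded 24 h after the last injection.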

Rattus norvegicus [9] = assay: Decrease in total cholesterol in Fischer 344 rat plasma at 0.3 mmol/kg, ip after 24 hrs relative to control; format: functional; design: scale not given: the % may be the effect or the level left; outline: as §1
Rattus norvegicus [10] = assay: Body weight change per 100g in Fischer 344 rat at 1.6 mmol/kg, sc after 4 days; format: functional; outline: as §3
Rattus norvegicus [11] = assay: Total cholesterol level in Fischer 344 rat plasma at 0.3 mmol/kg, ip after 24 hrs; format: functional; outline: as §1
Rattus norvegicus [12] = assay: Decrease in triglyceride level in Fischer 344 rat plasma at 0.3 mmol/kg, ip after 24 hrs relative to control; format: functional; design: scale not given: the % may be the effect or the level left; outline: as §1
Liver microsomes = assay: Inhibition of Fe(2+)/ascorbate-induced lipid peroxidation in Fischer 344 rat hepatic microsomal membranes; format: functional; settings: Microsome
[13] = biological target: T2, Seed linoleate 13S-lipoxygenase-1 (Glycine max) (UniProt P08170); assay: Inhibition of soybean lipoxygenase at 0.3 mM; design: Activity: scale not given: the % may be the effect or the level left
T2 sequence (whole entry): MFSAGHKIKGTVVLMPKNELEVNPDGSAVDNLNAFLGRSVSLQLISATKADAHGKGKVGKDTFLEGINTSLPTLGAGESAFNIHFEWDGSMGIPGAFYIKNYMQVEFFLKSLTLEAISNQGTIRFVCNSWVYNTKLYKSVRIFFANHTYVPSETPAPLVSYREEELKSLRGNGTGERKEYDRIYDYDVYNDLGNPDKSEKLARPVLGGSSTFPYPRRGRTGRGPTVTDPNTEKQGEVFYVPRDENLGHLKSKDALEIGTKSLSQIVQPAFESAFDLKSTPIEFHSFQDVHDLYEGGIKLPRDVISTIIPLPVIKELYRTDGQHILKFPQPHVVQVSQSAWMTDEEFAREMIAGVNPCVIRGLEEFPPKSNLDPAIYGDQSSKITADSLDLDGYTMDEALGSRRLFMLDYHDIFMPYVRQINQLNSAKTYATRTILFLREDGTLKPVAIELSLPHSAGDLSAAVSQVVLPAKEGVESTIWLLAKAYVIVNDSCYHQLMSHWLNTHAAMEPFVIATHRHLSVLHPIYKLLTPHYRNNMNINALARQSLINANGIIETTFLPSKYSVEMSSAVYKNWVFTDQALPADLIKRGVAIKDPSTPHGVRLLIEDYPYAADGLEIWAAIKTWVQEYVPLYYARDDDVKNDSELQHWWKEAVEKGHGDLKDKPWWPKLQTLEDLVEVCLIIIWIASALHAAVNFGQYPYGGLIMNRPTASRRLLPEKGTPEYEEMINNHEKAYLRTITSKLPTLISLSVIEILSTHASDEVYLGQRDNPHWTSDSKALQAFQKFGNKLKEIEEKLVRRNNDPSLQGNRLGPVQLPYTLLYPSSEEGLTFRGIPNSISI
Outline: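 Soybean lipoxygenase 250 U/mL in Tris buffer pH 9. Compounds in 60% aqueous ethanol at 0.1–0.3 mM. Reaction started with sodium linoleate 0.1 mM and followed for 7 min at 28 °C by 13-hydroperoxylinoleic acid conjugated diene absorbance at 234 nm.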

[14] = biological target: T3, Seed linoleate 13S-lipoxygenase-1 (Glycine max, UniProt P08170); assay: Inhibition of soybean lipoxygenase after 7 mins
T3 sequence (P08170 whole entry): T2 sequence (whole entry)

Mus musculus [15] = assay: Increase of oedema in BALB/c mouse with FCA-induced inflammation at 0.15 mmol/kg, ip; format: functional; outline: as §2
Mus musculus [16] = assay: Anti-inflammatory activity against of FCA-induced odema in BALB/c mouse assessed as oedema inhibition at 0.15 mmol/kg, ip; format: functional; outline: as §2

Row | Structure (SMILES) | Activity (Mus musculus [2]) [%] | inhibition in vivo at 300 µmol/kg (Mus musculus [5]) [%] | inhibition [7] [%] | Activity (Liver microsomes) | further results
1 | CC(C)Cc1ccc(C(C)C(=O)O)cc1 (stereo not drawn) [IBUPROFEN] | 44.6 | 53 | 20 | – | Activity (Rattus norvegicus [1]): 38 mg/dL; Activity (Rattus norvegicus [3]): 32%; Activity (Rattus norvegicus [4]): 228 mg/dL; Activity (Rattus norvegicus [6]): 88%; Activity (Rattus norvegicus [8]): 50%; Activity (Rattus norvegicus [9]): 38%; Activity (Rattus norvegicus [10]): -13 g; Activity (Rattus norvegicus [11]): 111 mg/dL; Activity (Rattus norvegicus [12]): 41%
2 | CC(C)Cc1ccc([C@H](C)C(=O)O)cc1 | – | – | 20 | inactive | –
3 | COc1cc(C)ccc1OC(=O)[C@H]1CCCN1C(=O)C(C)C | 79.3 | 1 | – | inactive | Activity [7]: inactive; inhibition [13]: 42%
4 | CC(C)Cc1ccc(C(C)C(=O)N2CCCC2C(=O)OCCCc2cccnc2)cc1 (stereo not drawn) | – | – | 64 | – | –
5 | COc1cc(C)ccc1OC(=O)C1CCCN1C(=O)C(C)c1ccc(CC(C)C)cc1 (stereo not drawn) | 49.6 | 43 | 80 | inactive | IC50 [14]: 140 µM; Activity (Mus musculus [15]): 67.9%; inhibition in vivo at 150 µmol/kg (Mus musculus [16]): 21%; Activity [13]: 78%
6 | CC(C)C(=O)N1CCCC1C(=O)O (stereo not drawn) | – | – | – | inactive | –
7 | CC(C)Cc1ccc(C(C)C(=O)N2CCCC2C(=O)O)cc1 (stereo not drawn) | – | – | – | inactive | –
8 | CC(C)C(=O)N1CCC[C@@H]1C(=O)OCCCc1cccnc1 | 77 | 1 | – | inactive | Activity [7]: inactive
9 | NCCS [CYSTEAMINE] | – | – | – | – | Activity (Rattus norvegicus [6]): 40%; Activity (Rattus norvegicus [8]): 80%; Activity (Rattus norvegicus [10]): -7 g
10 | O=C(O)[C@@H]1CCCN1 | – | – | – | inactive | –
